What was measured:
M14 = test: Anticancer activity against human M14 cells after 48 hrs by sulforhodamine B assay; format: functional; conditions: M14, 48 h
How it was run: (§1)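 NCI-60 human tumour cell line panel. Compounds dissolved in DMSO/H2O and tested at five 10-fold dilutions (10⁻⁴ M to 10⁻⁸ M) for 48 hr. GI50 is the molar concentration giving 50% reduction in net cell growth relative to cell numbers on day 0.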

MDA-MB-435 = test: Anticancer activity against human MDA-MB-435 cells after 48 hrs by sulforhodamine B assay; format: functional; conditions: MDA-MB-435, 48 h; how it was run: as §1
SK-MEL-2 = test: Anticancer activity against human SK-MEL-2 cells after 48 hrs by sulforhodamine B assay; format: functional; conditions: SK-MEL-2, 48 h; how it was run: as §1
SK-MEL-28 = test: Anticancer activity against human SK-MEL-28 cells after 48 hrs by sulforhodamine B assay; format: functional; conditions: SK-MEL-28, 48 h; how it was run: as §1
SK-MEL-5 = test: Anticancer activity against human SK-MEL-5 cells after 48 hrs by sulforhodamine B assay; format: functional; conditions: SK-MEL-5, 48 h; how it was run: as §1
UACC-257 = test: Anticancer activity against human UACC257 cells after 48 hrs by sulforhodamine B assay; format: functional; conditions: UACC-257, 48 h
How it was run: (§2)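 NCI-60 panel protocol. Compounds were dissolved in DMSO/H2O and tested at five 10-fold concentrations (10⁻⁴ to 10⁻⁸ M) with 48 hr incubation. GI50 is the molar concentration giving a 50% reduction in net cell growth relative to cell numbers on day 0.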

IGROV-1 = test: Anticancer activity against human IGROV1 cells after 48 hrs by sulforhodamine B assay; format: functional; conditions: IGROV-1, 48 h; how it was run: as §1
OVCAR-3 = test: Anticancer activity against human OVCAR3 cells after 48 hrs by sulforhodamine B assay; format: functional; conditions: OVCAR-3, 48 h; how it was run: as §1
OVCAR-4 = test: Anticancer activity against human OVCAR4 cells after 48 hrs by sulforhodamine B assay; format: functional; conditions: OVCAR-4, 48 h; how it was run: as §1
OVCAR-5 = test: Anticancer activity against human OVCAR5 cells after 48 hrs by sulforhodamine B assay; format: functional; conditions: OVCAR-5, 48 h; how it was run: as §1
OVCAR-8 = test: Anticancer activity against human OVCAR8 cells after 48 hrs by sulforhodamine B assay; format: functional; conditions: OVCAR-8, 48 h; how it was run: as §1
[1] = Anticancer activity against human NCI-ADR-RES cells after 48 hrs by sulforhodamine B assay; format: functional; how it was run: as §1
SK-OV-3 = test: Anticancer activity against human SKOV3 cells after 48 hrs by sulforhodamine B assay; format: functional; conditions: SK-OV-3, 48 h; how it was run: as §1
786-0 = test: Anticancer activity against human 786-0 cells after 48 hrs by sulforhodamine B assay; format: functional; conditions: 786-0, 48 h; how it was run: as §1
A498 = test: Anticancer activity against human A498 cells after 48 hrs by sulforhodamine B assay; format: functional; conditions: A498, 48 h; how it was run: as §1
ACHN = test: Anticancer activity against human ACHN cells after 48 hrs by sulforhodamine B assay; format: functional; how it was run: as §1
CAKI-1 = test: Anticancer activity against human Caki1 cells after 48 hrs by sulforhodamine B assay; format: functional; conditions: CAKI-1, 48 h; how it was run: as §1
[2] = Anticancer activity against human RXF393 cells after 48 hrs by sulforhodamine B assay; format: functional; conditions: RXF 393, 48 h; how it was run: as §1
SN12C = test: Anticancer activity against human SN12C cells after 48 hrs by sulforhodamine B assay; format: functional; how it was run: as §1
TK-10 = test: Anticancer activity against human TK10 cells after 48 hrs by sulforhodamine B assay; format: functional; conditions: TK-10, 48 h; how it was run: as §2
UO-31 = test: Anticancer activity against human UO31 cells after 48 hrs by sulforhodamine B assay; format: functional; conditions: UO-31, 48 h; how it was run: as §2
DU-145 = test: Anticancer activity against human DU145 cells after 48 hrs by sulforhodamine B assay; format: functional; conditions: DU-145, 48 h; how it was run: as §1
MCF7 = test: Anticancer activity against human MCF7 cells after 48 hrs by sulforhodamine B assay; format: functional; conditions: MCF7, 48 h; how it was run: as §1
MDA-MB-231 = test: Anticancer activity against human MDA-MB-231 cells after 48 hrs by sulforhodamine B assay; format: functional; conditions: MDA-MB-231, 48 h; how it was run: as §1
[3] = Anticancer activity against human Hs 578T cells after 48 hrs by sulforhodamine B assay; format: functional; how it was run: as §1
BT-549 = test: Anticancer activity against human BT549 cells after 48 hrs by sulforhodamine B assay; format: functional; conditions: BT-549, 48 h; how it was run: as §1
T47D = test: Anticancer activity against human T47D cells after 48 hrs by sulforhodamine B assay; format: functional; how it was run: as §2
MDA-MB-468 = test: Anticancer activity against human MDA-MB-468 cells after 48 hrs by sulforhodamine B assay; format: functional; conditions: MDA-MB-468, 48 h; how it was run: as §1
[4] = Anticancer activity against human OCI-AML3 cells expressing mutant NPM1 assessed as apoptosis for 48 hrs by annexin-V and TO-PRO3 staining based flow cytometry; format: functional, cell-based; conditions: OCI-AML-3, 48 h
How it was run: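 OCI-AML3 cells (NPM1c+) in logarithmic growth, passaged 2–3 times weekly. Cells were exposed to the indicated compound concentrations for 48 hr, then stained with annexin V and TO-PRO 3. Percent apoptotic cells was read by flow cytometry. AP50 is the concentration at which 50% of cells undergo apoptosis.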

Cc1c(C=C2C(=O)NC(=S)NC2=O)c2ccccc2n1Cc1ccc(C#N)cc1
GI50 (M14): 1.61 µM
GI50 (MDA-MB-435): 1.49 µM
GI50 (SK-MEL-2): 2.17 µM
GI50 (SK-MEL-28): 2.08 µM
GI50 (SK-MEL-5): 1.84 µM
GI50 (UACC-257): 1.67 µM
GI50 (IGROV-1): 1.61 µM
GI50 (OVCAR-3): 1.58 µM
GI50 (OVCAR-4): 1.59 µM
GI50 (OVCAR-5): 1.84 µM
GI50 (OVCAR-8): 1.32 µM
GI50 [1]: 3.83 µM
GI50 (SK-OV-3): 2.98 µM
GI50 (786-0): 1.76 µM
GI50 (A498): 0.22 µM
GI50 (ACHN): 1.7 µM
GI50 (CAKI-1): 2.21 µM
GI50 [2]: 1.53 µM
GI50 (SN12C): 1.4 µM
GI50 (TK-10): 1.37 µM
GI50 (UO-31): 1.46 µM
GI50 (DU-145): 1.71 µM
GI50 (MCF7): 1.28 µM
GI50 (MDA-MB-231): 1.64 µM
GI50 [3]: 1.22 µM
GI50 (BT-549): 1.87 µM
GI50 (T47D): 2.54 µM
GI50 (MDA-MB-468): 0.38 µM
AC50 [4]: 2.72 µM

Source: ChEMBL document CHEMBL3627695, “1-Benzyl-2-methyl-3-indolylmethylene barbituric acid derivatives: Anti-cancer agents that target nucleophosmin 1 (NPM1)” (Bioorg Med Chem, 2015)
